The source made the active and inactive calls. The rule behind the calls is not given here.
Key:
[1] = target: T1, C3a anaphylatoxin chemotactic receptor (Homo sapiens, UniProt Q16581); test: Antagonist activity at C3a receptor in human MDM cells assessed as inhibition of C3a-induced intracellular calcium release preincubated for 30 mins followed by C3a addition and measured at 1 sec interval for => 200 secs by Fluo-3 AM dye-based FLIPR assay; assay type: functional, cell-based; conditions: read-out: IC50
T1 sequence (Q16581 whole entry): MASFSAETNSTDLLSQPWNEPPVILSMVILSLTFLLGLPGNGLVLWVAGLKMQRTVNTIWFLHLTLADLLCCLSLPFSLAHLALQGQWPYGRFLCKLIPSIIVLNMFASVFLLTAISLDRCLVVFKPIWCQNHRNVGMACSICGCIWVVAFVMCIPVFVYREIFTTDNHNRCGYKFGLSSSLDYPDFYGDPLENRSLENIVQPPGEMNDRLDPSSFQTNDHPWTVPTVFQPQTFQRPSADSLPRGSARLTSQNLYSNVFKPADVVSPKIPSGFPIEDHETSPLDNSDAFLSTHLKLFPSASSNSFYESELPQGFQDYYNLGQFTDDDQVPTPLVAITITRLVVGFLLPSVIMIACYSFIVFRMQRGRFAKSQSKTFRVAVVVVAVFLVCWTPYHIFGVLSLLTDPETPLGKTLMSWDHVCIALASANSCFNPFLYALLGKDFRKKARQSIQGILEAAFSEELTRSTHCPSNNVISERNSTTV
Summary of the method: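 Macrophages were derived from CD14⁺ monocytes (M-CSF, 7 days) and dye-loaded with 4 μM Fluo-3 AM for 1 h at 37 °C in HBSS/probenecid/HEPES, pH 7.4. Antagonist was preincubated for 30 min at 37 °C before addition of synthetic full-length human C3a (100 nM). FLIPR fluorescence was read at ex 495/em 520 nm. Percent response was plotted against log concentration; n ≥ 3.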

[2] = target: T1, C3a anaphylatoxin chemotactic receptor; test: Agonist activity at C3a receptor in human MDM cells assessed as induction of intracellular calcium release measured at 1 sec interval for => 200 secs by Fluo-3 AM dye-based FLIPR assay; assay type: cell-based
Summary of the method: (§1)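 HMDMs were differentiated from CD14⁺ monocytes with M-CSF (100 ng/mL) for 7 days and seeded overnight at 5 × 10⁴ cells/well. Cells were loaded with 4 μM Fluo-3 AM for 1 h at 37 °C, then placed in HBSS with 2.5 mM probenecid and 20 mM HEPES, pH 7.4. Agonist was added on FLIPR and read at ex 495/em 520 nm. EC50 is relative to the maximum from 1 μM C3a; n ≥ 3.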

[3] = target: T1, C3a anaphylatoxin chemotactic receptor; test: Partial agonist activity at C3a receptor in human MDM cells assessed as induction of intracellular calcium release at higher concentration measured at 1 sec interval for => 200 secs by Fluo-3 AM dye-based FLIPR assay relative to control; assay type: cell-based; summary of the method: as §1
[4] = target: T2, C3a anaphylatoxin chemotactic receptor (Homo sapiens) (UniProt Q16581); test: Displacement of Eu-DTPA-C3a from Galpha16-coupled C3a receptor (unknown origin) expressed in HEK293 cells measured after 60 mins by time-resolved fluorescence assay; assay type: cell-based
T2 sequence (whole entry): T1 sequence (Q16581 whole entry)

[5] = target: T3, C5a anaphylatoxin chemotactic receptor 1 (Homo sapiens) (UniProt P21730); test: Antagonist activity at C5a receptor in human MDM cells assessed as inhibition of C5a-induced intracellular calcium release preincubated for 30 mins followed by C5a addition and measured at 1 sec interval for => 200 secs by Fluo-3 AM dye-based FLIPR assay; assay type: functional, cell-based
T3 sequence (whole entry): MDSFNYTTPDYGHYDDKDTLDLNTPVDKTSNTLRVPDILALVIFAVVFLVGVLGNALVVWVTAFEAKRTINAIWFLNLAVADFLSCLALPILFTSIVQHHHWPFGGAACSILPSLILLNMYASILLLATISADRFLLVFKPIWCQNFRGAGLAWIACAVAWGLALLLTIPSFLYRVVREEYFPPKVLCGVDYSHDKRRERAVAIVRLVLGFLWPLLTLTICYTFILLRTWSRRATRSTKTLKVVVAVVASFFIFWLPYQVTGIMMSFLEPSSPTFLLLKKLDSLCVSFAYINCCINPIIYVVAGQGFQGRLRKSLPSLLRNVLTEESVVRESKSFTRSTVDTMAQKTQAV
Summary of the method: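 HMDMs from CD14+ monocytes after 7 days in M-CSF; 5 × 10⁴ cells/well seeded overnight. Cells loaded 1 h at 37 °C with 4 μM Fluo-3 AM, then washed into HBSS with 2.5 mM probenecid and 20 mM HEPES, pH 7.4. Antagonist preincubated 30 min at 37 °C before C5a. Fluorescence (ex 495/em 520 nm) read every 1 s for ≥200 s.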

[6] = Stability of the compound in rat liver microsomes at 1 uM preincubated for 5 mins followed by NADPH addition and measured after 1 hr by LC-MS/MS analysis; assay type: ADME, Microsome
Summary of the method: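 Compound at 1 μM in 100 mM phosphate buffer, pH 7.4 (0.1% DMSO), was incubated with rat liver microsomes […] at 37 °C before further NADPH was added. Aliquots taken at 0, 5, 15, 30 and 60 min were quenched in MeCN/H₂O (9:1), centrifuged and analysed by LC-MS/MS. Microsomal activity was confirmed in parallel with SLIGRL-NH₂; n = 3.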

[7] = AUC (0 to 8 hrs) in Wistar rat at 0.5 mg/kg, iv by LC-MS/MS analysis; assay type: ADME, organism-based; design: time < 8 hr, dose 0.5 mg/kg, route intravenous; conditions: in vivo
Summary of the method: (§2)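 Male Wistar rats with jugular vein catheter, fasted overnight; dosed p.o. by gavage in olive oil or i.v. via catheter in 50% DMSO. Blood drawn from conscious unrestrained rats 5 min before dosing, then 5, 15, 30 min and 1–8 h after. Volume replaced with heparinized saline. Rats fed after 4 h sample. n = 3 per route.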

[8] = Volume of distribution in Wistar rat at 0.5 mg/kg, iv by LC-MS/MS analysis; assay type: ADME, organism-based; conditions: in vivo; summary of the method: as §2
[9] = Cmax in Wistar rat at 10 mg/kg, po by LC-MS/MS analysis; assay type: ADME, organism-based; design: dose 10 mg/kg, route oral; conditions: in vivo; summary of the method: as §2
[10] = Elimination half-life in Wistar rat at 0.5 mg/kg, iv by LC-MS/MS analysis; assay type: ADME, organism-based; conditions: in vivo, read-out: beta t1/2; summary of the method: as §2
[11] = AUC (0 to 8 hrs) in Wistar rat at 10 mg/kg, po by LC-MS/MS analysis; assay type: ADME, organism-based; design: dose 10 mg/kg, time < 8 hr, route oral; conditions: in vivo; summary of the method: as §2
[12] = Tmax in Wistar rat at 10 mg/kg, po by LC-MS/MS analysis; assay type: ADME, organism-based; conditions: in vivo; summary of the method: as §2
[13] = tested on: Rattus norvegicus; test: Antiinflammatory activity in Wistar rat model of BR103-induced paw edema assessed as reduction in hind paw swelling at 10 mg/kg, po administered via gavage pretreated for 2 hrs followed by BR103 challenge and measured after 30 mins by digital caliper method relative to control; assay type: functional; design: scale not given: the % may be the effect or the level left
Summary of the method: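 Male Wistar rats were given antagonist at 10 mg/kg by oral gavage in olive oil 2 h before intraplantar BR103 (350 μg in 100 μL of 5% DMSO). Sham paws received vehicle; sham and control rats received olive oil only. Paw thickness and width were measured with digital calipers at 0, 0.5, 1 and 2 h after agonist; n = 3 per group.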

[14] = Stability of the compound in rat plasma at 1 mM measured after 4 hrs by LC-MS analysis; assay type: ADME, cell-free
Summary of the method: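 Compound added to rat plasma from 1 mM DMSO stock (stock concentration) and incubated at 37 °C. Samples taken at 0, 5, 15, 30, 60, 120 and 240 min, quenched in MeCN/H₂O 9:1, centrifuged and analyzed by LC-MS. Plasma activity checked with SLIGRL-NH₂.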

[15] = Clearance in Wistar rat at 0.5 mg/kg, iv by LC-MS/MS analysis; assay type: ADME, organism-based; conditions: in vivo; summary of the method: as §2

SMILES | IC50 [1] [µM] | EC50 ([2]; read-out: EC50) [µM] | EC50 ([2]; read-out: pEC50 (converted)) [µM] | other results
CCC(c1ccccc1)c1ccc(C(=O)N[C@@H](CCCNC(=N)N)C(=O)O)s1 (mixture of isomers) | 2.3 | > 100 | > 100 | –
Cc1cc(C(=O)N[C@@H](CCCNC(=N)N)C(=O)O)sc1C(c1ccccc1)c1ccccc1 | 0.14 | > 100 | > 100 | –
Cc1cc(C(c2cccc(Cl)c2)c2cccc(Cl)c2)sc1C(=O)N[C@@H](CCCNC(=N)N)C(=O)O | 0.003 | 0.046 | – | Activity [3]: <= 80%
N=C(N)NCCC[C@H](NC(=O)c1cc(-c2ccccc2)c(C(c2ccccc2)c2ccccc2)s1)C(=O)O | 0.14 | > 100 | > 100 | –
CC(c1ccccc1)c1ccc(C(=O)N[C@@H](CCCNC(=N)N)C(=O)O)s1 (mixture of isomers) | > 10 | > 100 | > 100 | –
N=C(N)NCCC[C@H](NC(=O)c1ccc(C(c2cccc(Cl)c2)c2cccc(Cl)c2)s1)C(=O)O | 0.006 | 0.05 | – | Activity [3]: <= 60%
N=C(N)NCCC[C@H](NC(=O)c1sc(C(c2ccccc2)c2ccccc2)cc1Br)C(=O)O | 0.51 | – | 100 | Activity [3]: 30 to 80%
Cc1[nH]c(C(c2ccccc2)c2ccccc2)nc1C(=O)N[C@@H](CCCNC(=N)N)C(=O)O | – | – | – | inhibition [4]: Dose-dependent effect
N=C(N)NCCC[C@H](NC(=O)c1ccc(C(Cc2ccccc2)Cc2ccccc2)s1)C(=O)O | 0.1 | > 100 | > 100 | –
CCC(Cc1ccccc1)c1ccc(C(=O)N[C@@H](CCCNC(=N)N)C(=O)O)s1 (mixture of isomers) | 0.2 | > 100 | > 100 | –
N=C(N)NCCC[C@H](NC(=O)c1ccc(C(c2ccc(F)cc2)c2ccc(F)cc2)s1)C(=O)O | 0.1 | > 10 | > 10 | –
Cc1cc(C(c2ccc(F)cc2)c2ccc(F)cc2)sc1C(=O)N[C@@H](CCCNC(=N)N)C(=O)O | 0.035 | > 100 | > 100 | Activity [3]: 30 to 80%
N=C(N)NCCC[C@H](NC(=O)c1ccc(C2CCCCCCCCCCC2)s1)C(=O)O | > 100 | > 100 | > 100 | –
COc1ccc(C(c2ccc(OC)cc2)c2cc(C)c(C(=O)N[C@@H](CCCNC(=N)N)C(=O)O)s2)cc1 | 2 | > 100 | > 100 | –
N=C(N)NCCC[C@H](NC(=O)c1sc(C(c2ccccc2)c2ccccc2)c2c1CCCC2)C(=O)O | 2.4 | > 100 | > 100 | –
CC(C)=C(c1ccccc1)c1ccc(C(=O)N[C@@H](CCCNC(=N)N)C(=O)O)s1 | 4.4 | > 100 | > 100 | –
CC(=O)N[C@@H](Cc1ccccc1)C(=O)N[C@H]1CCCNC(=O)[C@H](CCCN=C(N)N)NC(=O)[C@H](Cc2c[nH]c3ccccc23)NC(=O)[C@@H](CC2CCCCC2)NC(=O)[C@@H]2CCCN2C1=O | – | – | – | inhibition [5]: Active
N=C(N)NCCC[C@H](NC(=O)c1sc(C(c2ccccc2)c2ccccc2)cc1-c1ccccc1)C(=O)O | > 100 | > 100 | > 100 | –
Cc1cc(C(c2ccc(O)cc2)c2ccc(O)cc2)sc1C(=O)N[C@@H](CCCNC(=N)N)C(=O)O | 0.79 | > 100 | > 100 | Stability [6]: Stable
N=C(N)NCCC[C@H](NC(=O)c1ccc(C(c2ccccc2)c2ccccn2)s1)C(=O)O (mixture of isomers) | 0.04 | > 100 | > 100 | Activity [3]: 30 to 80%
N=C(N)NCCC[C@H](NC(=O)c1ccc(C(c2ccccc2)C2CCCCC2)s1)C(=O)O (mixture of isomers) | 0.004 | 0.07 | – | Activity [3]: <= 30%
N=C(N)NCCC[C@H](NC(=O)c1ccc(C(c2ccc(Cl)cc2)c2ccc(Cl)cc2)s1)C(=O)O | 0.03 | > 100 | > 100 | AUC(0-t) at 8 h [7]: 1800 ng·h/mL; Vd [8]: 0.3 L; Cmax [9]: 143 ng/mL; half-life [10]: 1.02 h; AUC(0-t) at 8 h [11]: 814 ng·h/mL; Tmax [12]: 4 h; Activity [13]: 45%; Stability [14]: Stable; Stability [6]: Stable; clearance [15]: 4.6 mL/min/kg
N=C(N)NCCC[C@H](NC(=O)c1cnc(C(c2ccccc2)c2ccccc2)s1)C(=O)O | 0.6 | > 100 | > 100 | –
N=C(N)NCCC[C@H](NC(=O)c1ccc(C(c2ccccc2)c2ccc3ccccc3c2)s1)C(=O)O (mixture of isomers) | 0.09 | > 100 | > 100 | –
N=C(N)NCCC[C@H](NC(=O)c1ccc(Cc2ccccc2)s1)C(=O)O | > 10 | > 100 | > 100 | –
COc1ccc(C(c2ccc(OC)cc2)c2ccc(C(=O)N[C@@H](CCCNC(=N)N)C(=O)O)s2)cc1 | 6.1 | > 100 | > 100 | –
